STAT3 act: IL-6 driven STAT3 reporter potentiators, primary screen, U3A cells, luciferase, luminescence, MLSCN library | hit rate 0.91% among 190,000 | activation (% of control), % at 5.6 µM | IL-6 STAT3-luciferase reporter; 100% = signal with IL-6 EC80 alone;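 active = activation above the screen-wide mean of compound activation plus 3 SD, cut at about 130% in these data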;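 also: 0% = background luminescence of wells with medium and substrate only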
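System – human U3A cells carrying STAT3-luciferase construct · Probe or stimulus – Interleukin-6, 33 ng/mL · Schedule – compound 1 h, then IL-6 6 h at 37 °C · Signal – luminescence from STAT3-driven luciferase reporter · Evaluation – percent of IL-6-only median luminescence · Benchmarks – IL-6-only high control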
Platelet DG rel: inhibitors of platelet dense granule secretion, primary screen, cell-based, MLPCN, human platelets; human platelet-rich plasma, SFLLRN dense granule ATP release, luminescence; inhibition, %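 (compounds screened at 7.5 µM in platelet-rich plasma)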; hit rate 0.22% among 300,000; AID 1663, 2009;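 active = mean replicate score, as percent of positive control, at or above 50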
STAT1 inh: STAT1 signaling inhibitors, primary screen, cell-based, HTS, luciferase reporter | NIH 3T3 STAT1-luciferase reporter, IFN-gamma, luminescence | inhibition, % at 5.5 µM | hit rate 0.35% among 200,000;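 active = inhibition above a set limit, the mean inhibition across all tested compounds plus 3 SD, cut at about 34% in these data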;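 also: 0% = IFN-gamma with DMSO and 100% = IFN-gamma with 300 µM nifuroxazide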
PERK inhibitor: block of dimerizer-induced PERK translation repression, primary screen, PERK inhibitor project, CHO PERK-DD cells, SEAP luminescence, HTS; Eukaryotic translation initiation factor 2-alpha kinase 3 (Homo sapiens), Q9NZJ5; CHO PERK-DD fusion, SEAP luminescence translation reporter; inhibition, % at 5.6 µM; hit rate 0.17% among 220,000;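 active = inhibition above the mean inhibition of all tested compounds plus 3 SD, set separately per screening campaign, cut at about 2.9% in these data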;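 also: PERK kinase domain activated by AP20187 dimerizer at 100 nM; 0% = DMSO with dimerizer and 100% = rapamycin at 8.4 µM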
Target sequence (Q9NZJ5 whole entry, looked up, the tested form may be a part): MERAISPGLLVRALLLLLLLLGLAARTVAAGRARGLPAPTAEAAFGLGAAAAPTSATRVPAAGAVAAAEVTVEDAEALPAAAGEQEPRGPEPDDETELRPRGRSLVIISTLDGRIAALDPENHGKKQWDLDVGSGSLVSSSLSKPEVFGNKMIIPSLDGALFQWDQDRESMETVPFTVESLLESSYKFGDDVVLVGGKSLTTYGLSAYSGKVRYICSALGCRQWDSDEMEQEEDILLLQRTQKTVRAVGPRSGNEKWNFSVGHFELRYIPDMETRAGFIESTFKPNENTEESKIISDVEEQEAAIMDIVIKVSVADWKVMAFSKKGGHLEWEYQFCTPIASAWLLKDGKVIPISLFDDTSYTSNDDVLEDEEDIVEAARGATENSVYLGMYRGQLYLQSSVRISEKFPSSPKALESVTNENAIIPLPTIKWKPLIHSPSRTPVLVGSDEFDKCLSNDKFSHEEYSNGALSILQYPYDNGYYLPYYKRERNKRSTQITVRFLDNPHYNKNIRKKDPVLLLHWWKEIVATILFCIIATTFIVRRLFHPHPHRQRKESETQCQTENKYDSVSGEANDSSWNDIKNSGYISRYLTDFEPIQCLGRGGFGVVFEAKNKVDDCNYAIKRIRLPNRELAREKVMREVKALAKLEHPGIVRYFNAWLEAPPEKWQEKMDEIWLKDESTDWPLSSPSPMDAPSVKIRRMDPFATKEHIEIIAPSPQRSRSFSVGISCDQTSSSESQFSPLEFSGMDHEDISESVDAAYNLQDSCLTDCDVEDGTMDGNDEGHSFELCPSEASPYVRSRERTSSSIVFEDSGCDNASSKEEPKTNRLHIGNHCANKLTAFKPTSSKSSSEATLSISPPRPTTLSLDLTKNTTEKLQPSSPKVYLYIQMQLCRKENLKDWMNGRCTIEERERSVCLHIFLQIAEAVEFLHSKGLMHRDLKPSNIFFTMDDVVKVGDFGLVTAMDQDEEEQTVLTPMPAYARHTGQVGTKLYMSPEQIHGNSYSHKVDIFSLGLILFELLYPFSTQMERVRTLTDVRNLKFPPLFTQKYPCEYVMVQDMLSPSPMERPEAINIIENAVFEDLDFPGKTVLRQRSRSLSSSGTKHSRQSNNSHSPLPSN
STAT3 inh: IL-6 driven STAT3 reporter inhibitors, primary screen, U3A cells, luciferase, luminescence, MLSCN library; hit rate 0.89% among 190,000; IL-6 STAT3-luciferase reporter; host cell line lacks STAT1; inhibition, % at 5.5 µM;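 active = inhibition above the mean inhibition across all screened compounds plus 3 SD, cut at about 44% in these data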;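 also: 0% = DMSO only wells and 100% = 100 µM nifuroxazide control wells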
Starred values were filed as active, the others as inactive; . = no result shown; ! = not confirmed by another sample. Hits are enriched below; roughly 1.4% of the tested compounds scored in any of these assays.

SMILES | STAT3 act | Platelet DG rel | STAT1 inh | PERK inhibitor | STAT3 inh
Cc1cc(C)c(NC2=NS(=O)(=O)c3ccccc32)c(C)c1 | 93 | -1 | 0 | 3.6* | 8
Cc1ccc(CSc2nc3ccncc3[nH]2)cc1 | 21 | 26 | 72* | 1 | 100*
CCOC(=O)N1CCN(S(=O)(=O)N2CCCC(C(=O)NCCCN3CCCCC3)C2)CC1 (stereo not drawn) | . | 3 | . | . | .
O=C(O)CCS(=O)(=O)c1nc(-c2cccs2)cc(C(F)(F)F)n1 | 95 | 2 | 27 | -1 | 12
O=C(O)c1cccnc1SCc1cn2cc(Cl)ccc2n1 | . | 0 | . | 3.0* | .
CCCN(CCC)CCNC(=O)c1cc2c(-c3ccc(Cl)cc3)nn(C)c2s1 | . | 5 | . | . | .
CCCn1cnc2c(=S)nc(N)[nH]c21 | . | 40 | . | 3.4* | .
Fc1ccc(-c2nnc(NC3=NCCCCC3)o2)cc1 | 20 | 64* | 68* | 0 | 100*
COc1ccc(/C=C2\SC(=S)N(CCCC(=O)N3CCCCC3CCO)C2=O)cc1 (stereo not drawn) | . | 2 | . | . | .
Cc1ccc(C(=O)ONc2ccc(N=O)cc2)cc1 | 98 | 59* | 1 | 1 | 11
COc1ccc(C(=O)Nn2c(SCC(=O)NCC3CCCO3)nc3ccccc3c2=O)cc1 (stereo not drawn) | 34 | 33 | 47* | 1 | 77*
N/C(=N\OC(=O)c1ccccc1Cl)c1ccccn1 | 46 | 56* | 78* | -1 | 69*
CCOC(=O)c1cc(C(=O)OCC)c(=O)[nH]c1SCc1ccccc1 | . | 1 | . | . | .
O=CN1CCN(C(=O)c2ccc([N+](=O)[O-])cc2)CC1 | 102 | 6 | 2 | 1 | -5
CCOc1ncccc1C(=O)NCc1ccccc1Cl | 114 | -1 | -3 | 1 | -11
CCn1c2ccccc2c2cc(Nc3cc(C)nc4ncnn34)ccc21 | 136* | 14 | -2 | 0 | -43
CCCc1cc(=O)[nH]c(SCCOc2ccc(Cl)cc2)n1 | 104 | 2 | -1 | 2.9* | 0
O=C(/C=C/c1ccccc1O)c1ccc(Cl)cc1 | 135* | 6 | 6 | 0 | -34
CC1=NNC(=O)/C1=C\c1cn(-c2ccccc2)nc1-c1ccc(Cl)cc1 | 55 | 8 | -22 | 1 | 61*
CCN(C(=O)Cc1c(C(=O)O)n(C)c2ccccc12)c1ccc(F)cc1 | 101 | 14 | -5 | 2 | 0
CCc1ccc(/C=N/NC(=O)c2cc(-c3ccncc3)nc3ccccc23)s1 | 124 | -10 | -13 | 0 | -28
O=C1CN(CC(=O)Nc2cccc(Cl)c2Cl)c2ccccc2N1 | 149* | 3 | 6 | 0 | -58
CC1(C(=O)NCCCNc2ncc(C(F)(F)F)cc2Cl)C=CC2(CCCCC2)N1C(=O)c1ccccc1 (stereo not drawn) | . | -2 | . | . | .
Cc1nc2ccccc2c2nc3ccccc3n12 | 95 | -7 | -16 | -1 | 4
CCCCn1c(CCC)nc([N+](=O)[O-])c1Sc1ccc(Cl)cn1 | 95 | -4 | 34* | 0 | 9
SMILES | STAT3 act | Platelet DG rel | STAT1 inh | PERK inhibitor | STAT3 inh
CCOC(=O)c1ncn2c1CN(C)C(=O)c1cc(F)ccc1-2 | 98 | 1 | 0 | 3.1*! | 4
Cc1ccnc(NS(=O)(=O)c2cc(-c3cc(C)no3)ccc2C(C)C)c1 | . | -23 | . | . | .
O=C(N/N=C/c1ccc([N+](=O)[O-])s1)c1ccncc1 | 101 | 3 | 4 | 1 | -2
O=c1nc(/C=C/c2ccc(O)c(O)c2)oc2ccccc12 | . | 22 | . | 0 | .
C(=C\c1nnc2c3ccccc3ncn12)/c1ccccc1 | 145* | -3 | -54 | -1 | -49
O=C(NC(=S)NNC(=O)c1cccs1)c1ccccc1 | . | -6 | . | . | .
CN=c1scc(-c2cccs2)n1/N=C/c1ccc(O)c(O)c1O | 64 | 60* | 47* | 1 | 45*
CC(C)CCNC(=O)c1cccc(S(=O)(=O)N2CCc3ccccc32)c1 | 99 | 5 | -1 | -1 | 4
Cc1ccc(OCc2nc(-c3ccccn3)no2)cc1 | 92 | 5 | -29 | 1 | 14
COc1ccc(-c2cc(C(=O)N/N=C/c3ccc4c(c3)OCO4)c3ccccc3n2)c(OC)c1 | 112 | 18 | -6 | -1 | -3
COc1cccc(C(C)N(C)Cc2nc(-c3ccoc3)oc2C)c1 (stereo not drawn) | 93 | 2 | 18 | 0 | 10
Cc1ccccc1CN1C(=O)c2ccccc2S1(=O)=O | . | 15 | . | . | .
Cc1ccccc1Nc1nnc(SCC2CCCCO2)s1 (stereo not drawn) | 100 | -1 | -30 | 1 | -2
CC(C)C(=O)NNc1ccc(C(F)(F)F)cn1 | . | 13 | . | 3.6* | .
COc1ccc(-c2[nH]ncc2CN(C)CCN2CCOCC2)cc1F | 100 | 0 | 8 | 3.0* | 11
CC1CCN(C(=O)CSc2nnc(CNC(=O)c3ccc(F)cc3)o2)CC1 | . | 0 | . | . | .
Cn1cc(NC(=O)Nc2ccc(C(F)(F)F)cc2)c(C(F)(F)F)n1 | . | -1 | . | 3.9* | .
O=C(CSc1nccn1-c1ncc(C(F)(F)F)cc1Cl)c1ccc(Cl)cc1 | 197* | -1 | -36 | 1 | -101
CCc1nnc(NC(=O)CSc2nnc(-c3ccncc3)n2C)s1 | 109 | 2 | -2 | 3.3* | -9
O=C(COC(=O)c1c[nH]c(=O)[nH]c1=O)Nc1ccccc1Br | . | 82* | . | 1 | .
C(=N\Nc1ccc2ccccc2n1)/c1ccc2c(c1)OCCO2 | 13 | 45 | 89* | 1 | 108*
Cc1c(NC(=O)c2cc(-c3cccc(Cl)c3)on2)c(=O)n(-c2ccccc2)n1C | . | -17 | . | . | .
COCc1cc(C)nc(SCC[N+](C)(C)CC(=O)Nc2ccccc2)c1C#N | 105 | 19 | 0 | 0 | -1
O=C1N(CN2CCN(c3cccc(Cl)c3)CC2)c2ccccc2C12OCCCO2 | 88 | -5 | 18 | 1 | 20
COc1cc(CNc2ncnc3c2[nH]c2ccc(C)cc23)cc(OC)c1 | . | -2 | . | -2 | .
Cc1cc(OC(=O)c2ccccc2Cl)cc(=O)n1C | 91 | -4 | 35* | 1 | 16
CSCC[C@H](N)C(=O)N1CCC(C(=O)N[C@H](C)C(=O)Nc2ccc(C(C)C)cc2)CC1 | . | -12 | . | . | .
Cc1ccc(-c2cc(=O)c3cc(F)ccc3[nH]2)cc1 | 106 | -7 | -4 | 0 | -10
CCOC(=O)C1=C(Nc2ccc(OC)cc2)OCC1=O | . | -3 | . | 2.9* | .
COc1ccc(NC(=O)c2ccc(OC(F)F)cc2)cc1Cl | 105 | 64* | -75 | 1 | -4
